Results taken from ChEMBL document CHEMBL1138559, “Synthesis and in vitro anti-HIV evaluation of a new series of 6-arylmethyl-substituted S-DABOs as potential non-nucleoside HIV-1 reverse transcriptase inhibitors” (Eur J Med Chem, 2009).

Experiments:
[1] = tested on: Human immunodeficiency virus 1; assay: Antiviral activity against HIV1 3B infected in human MT4 cells assessed as inhibition of virus-induced cytopathic effect after 4 days by MTT assay; type: functional, organism-based; conditions: Human immunodeficiency virus 1, 3B, MT4, 96 h
In short: (§1)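 MT-4 cells at 1 × 10^5 cells/mL infected at MOI 0.02 (virus stocks titrated in MT-4, as CCID50), then put at once into wells with serial compound dilutions (DMSO stocks, 50 mM or higher). Incubation 4 days, 37 °C. Viable cells counted by MTT. IC50 taken as concentration protecting 50% of infected cells.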

[2] = tested on: Human immunodeficiency virus 2; assay: Antiviral activity against HIV2 ROD infected in human MT4 cells assessed as inhibition of virus-induced cytopathic effect after 4 days by MTT assay; type: functional, organism-based; conditions: Human immunodeficiency virus 2, ROD, MT4, 96 h; in short: as §1
[3] = Cytotoxicity against human MT4 cells by MTT assay; type: cell-based
In short: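 Uninfected MT-4 cells run in parallel with the antiviral plates, with serial compound dilutions from DMSO stocks (50 mM or higher), for 4 days at 37 °C. Viability read by MTT. CC50 is the concentration that lowers viability of uninfected cells by 50%.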

[4] = Selectivity index, ratio of CC50 for human MT4 cells to IC50 for HIV1 3B; type: functional
In short: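 Ratio CC50/IC50. CC50 comes from MTT viability of uninfected MT-4 cells, and IC50 from MTT protection of HIV-1-infected MT-4 cells (MOI 0.02). Both were read after 4 days at 37 °C in parallel assays.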

With CCc1c(Cc2c(Cl)cccc2Cl)nc(SCc2ccc([N+](=O)[O-])cc2)[nH]c1=O the IC50 [1] was 360 nM, the IC50 [2] was > 278 µM and the CC50 [3] was > 278 µM. The “Ratio CC50/IC50” value [4] was >772.

For CCc1c(Cc2c(Cl)cccc2Cl)nc(SCc2ccc(OC)cc2)[nH]c1=O, the IC50 [1] was 160 nM, the IC50 [2] was > 287 µM and the CC50 [3] was > 287 µM. The “Ratio CC50/IC50” value [4] was >1793.

For COc1ccc(CSc2nc(Cc3ccc(-c4ccccc4)cc3)c(C)c(=O)[nH]2)cc1, the IC50 [1] was > 100000 nM, the IC50 [2] was > 100 µM and the CC50 [3] was 100 µM. For the same molecule, the “Ratio CC50/IC50” value [4] was <1.

In the case of COc1ccc(CSc2nc(Cc3cccc4ccccc34)c(C(C)C)c(=O)[nH]2)cc1, the IC50 [1] is reported as 210 nM, the IC50 [2] is reported as > 37.4 µM and the CC50 [3] is reported as 37.4 µM. For the same molecule, the “Ratio CC50/IC50” value [4] was 178.

In the case of COc1ccc(CSc2nc(Cc3ccc(Br)cc3)c(C)c(=O)[nH]2)cc1, the IC50 [1] is reported as > 290000 nM, the IC50 [2] is reported as > 290 µM and the CC50 [3] is reported as > 290 µM.

For COc1ccc(CSc2nc(Cc3ccccc3Br)c(C)c(=O)[nH]2)cc1, the IC50 [1] was 1040 nM, the IC50 [2] was > 179 µM and the CC50 [3] was 179 µM. The “Ratio CC50/IC50” value [4] was 172.

In the case of COc1ccc(CSc2nc(Cc3cc(C)cc(C)c3)c(C)c(=O)[nH]2)cc1, the IC50 [1] is reported as 1100 nM, the IC50 [2] is reported as > 329 µM and the CC50 [3] is reported as > 329 µM. The “Ratio CC50/IC50” value [4] was >299.

In the case of Cc1cc(C)cc(Cc2nc(SCc3ccc([N+](=O)[O-])cc3)[nH]c(=O)c2C)c1, the IC50 [1] is reported as 5460 nM, the IC50 [2] is reported as > 316 µM and the CC50 [3] is reported as > 316 µM. The “Ratio CC50/IC50” value [4] was >58.

With COc1ccc(CSc2nc(Cc3cc(C(F)(F)F)cc(C(F)(F)F)c3)c(C)c(=O)[nH]2)cc1 the IC50 [1] was > 256000 nM, the IC50 [2] was > 256 µM and the CC50 [3] was > 256 µM.

With CCc1c(Cc2cc(C)cc(C)c2)nc(SCc2ccc(OC)cc2)[nH]c1=O the IC50 [1] was 120 nM, the IC50 [2] was > 317 µM and the CC50 [3] was > 317 µM. The “Ratio CC50/IC50” value [4] was >2642.

In the case of CCc1c(Cc2ccc(Br)cc2)nc(SCc2ccc(OC)cc2)[nH]c1=O, the IC50 [1] is reported as > 281000 nM, the IC50 [2] is reported as > 281 µM and the CC50 [3] is reported as > 281 µM.

For CCc1c(Cc2ccccc2Br)nc(SCc2ccc([N+](=O)[O-])cc2)[nH]c1=O, the IC50 [1] was 740 nM, the IC50 [2] was > 272 µM and the CC50 [3] was > 272 µM. The “Ratio CC50/IC50” value [4] was >368.

With CCc1c(Cc2cccc(Br)c2)nc(SCc2ccc(OC)cc2)[nH]c1=O the IC50 [1] was 280 nM, the IC50 [2] was > 201 µM and the CC50 [3] was 201 µM. For the same molecule, the “Ratio CC50/IC50” value [4] was 718.

In the case of CCc1c(Cc2ccc(-c3ccccc3)cc2)nc(SCc2ccc(OC)cc2)[nH]c1=O, the IC50 [1] is reported as > 194000 nM, the IC50 [2] is reported as > 194 µM and the CC50 [3] is reported as 194 µM. For the same molecule, the “Ratio CC50/IC50” value [4] was <1.

For Cc1c(Cc2cc(C(F)(F)F)cc(C(F)(F)F)c2)nc(SCc2ccc([N+](=O)[O-])cc2)[nH]c1=O, the IC50 [1] was > 248000 nM, the IC50 [2] was > 248 µM and the CC50 [3] was > 248 µM.

In the case of CCc1c(Cc2cc(C)cc(C)c2)nc(SCc2ccccc2)[nH]c1=O, the IC50 [1] is reported as 950 nM, the IC50 [2] is reported as > 343 µM and the CC50 [3] is reported as > 343 µM. The “Ratio CC50/IC50” value [4] was >361.

With CCc1c(Cc2cc(C(F)(F)F)cc(C(F)(F)F)c2)nc(SCc2ccc([N+](=O)[O-])cc2)[nH]c1=O the IC50 [1] was > 242000 nM, the IC50 [2] was > 242 µM and the CC50 [3] was > 242 µM.

In the case of CCc1c(Cc2cc(C(F)(F)F)cc(C(F)(F)F)c2)nc(SCc2ccc(OC)cc2)[nH]c1=O, the IC50 [1] is reported as ≥ 9470 nM, the IC50 [2] is reported as > 249 µM and the CC50 [3] is reported as > 249 µM. For the same molecule, the “Ratio CC50/IC50” value [4] was “<=26”.

With COc1ccc(CSc2nc(Cc3cccc(Br)c3)c(C)c(=O)[nH]2)cc1 the IC50 [1] was 6420 nM, the IC50 [2] was > 290 µM and the CC50 [3] was > 290 µM. For the same molecule, the “Ratio CC50/IC50” value [4] was >45.

In the case of Cc1c(Cc2cccc(Br)c2)nc(SCc2ccc([N+](=O)[O-])cc2)[nH]c1=O, the IC50 [1] is reported as 14200 nM, the IC50 [2] is reported as > 280 µM and the CC50 [3] is reported as > 280 µM. The “Ratio CC50/IC50” value [4] was >20.

With Cc1c(Cc2ccccc2Br)nc(SCc2ccc([N+](=O)[O-])cc2)[nH]c1=O the IC50 [1] was 1460 nM, the IC50 [2] was > 246 µM and the CC50 [3] was ≥ 246 µM. The “Ratio CC50/IC50” value [4] was “>=168”.

In the case of CCc1c(Cc2cc(C)cc(C)c2)nc(SCc2ccc([N+](=O)[O-])cc2)[nH]c1=O, the IC50 [1] is reported as 160 nM, the IC50 [2] is reported as > 305 µM and the CC50 [3] is reported as > 305 µM. The “Ratio CC50/IC50” value [4] was >1906.

For CCc1c(Cc2cccc3ccccc23)nc(SCc2ccc(OC)cc2)[nH]c1=O, the IC50 [1] was 1320 nM, the IC50 [2] was > 227 µM and the CC50 [3] was 261 µM. The “Ratio CC50/IC50” value [4] was 198.

In the case of CCc1c(Cc2cccc(Br)c2)nc(SCc2ccc([N+](=O)[O-])cc2)[nH]c1=O, the IC50 [1] is reported as 1340 nM, the IC50 [2] is reported as > 187 µM and the CC50 [3] is reported as 187 µM. The “Ratio CC50/IC50” value [4] was 139.6.

For CCc1c(Cc2ccccc2Br)nc(SCc2ccc(OC)cc2)[nH]c1=O, the IC50 [1] was 230 nM, the IC50 [2] was > 165 µM and the CC50 [3] was 165 µM. The “Ratio CC50/IC50” value [4] was 717.

In the case of O=c1[nH]cnc2c1ncn2[C@H]1CC[C@@H](CO)O1 [DIDANOSINE], the IC50 [1] is reported as 5370 nM, the IC50 [2] is reported as 2.71 µM and the CC50 [3] is reported as ≥ 529 µM. The “Ratio CC50/IC50” value [4] was “>=98”.

With Cc1c(Sc2ccccc2)n(COCCO)c(=O)[nH]c1=O [HEPT] the IC50 [1] was 5060 nM, the IC50 [2] was > 405 µM and the CC50 [3] was ≤ 399 µM. The “Ratio CC50/IC50” value [4] was 79.
